Read-outs that look alike come from different tables or passages of the source.
Legend:
[1] = system: MCF-7 cells; assay: Comet assay; format: cell-based, human; conditions: MCF-7, 1 μM, positive control, versus untreated cells
How it was run: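 Alkaline comet assay on MCF-7 cells (5 × 10^5). Cells got test compound at 10 or 50 μM, doxorubicin at 1 μM as positive control, or no treatment, for 20 min at 37 °C in 5% CO2. Cells were embedded in LMPA over NMPA-coated slides, lysed cold overnight and held 40 min in alkaline buffer. Slides were electrophoresed at 24 V/300 mA, neutralised at pH 7.4, ethanol-dehydrated, PI-stained (50 μg/ml) and imaged by fluorescence microscopy at 20×.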

[2] = system: A549 cells (human lung carcinoma); assay: MTT cytotoxicity assay, A549; format: cell-based; conditions: read-out: (IC50 ± SD) A549
[3] = system: SKOV3 cells (human ovarian carcinoma); assay: MTT cytotoxicity assay, SKOV3; format: cell-based; conditions: read-out: (IC50 ± SD) SKOV3, at least 72 h incubation, mean ± SD
How it was run: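 Cells were grown in RPMI 1640 with 10% FBS and 1% penicillin-streptomycin at 37 °C, humidified CO2. They were seeded at 0.8 × 10^4 cells/well and allowed 24 h recovery. Test compound was added at 1–100 μM in triplicate for at least 72 h. Medium was replaced with 0.5 mg/mL MTT for 3 h at room temperature, and formazan was dissolved in DMSO. Absorbance was read at 490 nm. IC50 came from curve fitting, reported as mean ± SD.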

[4] = system: SKOV3 cells; assay: Intracellular ROS determination; format: cell-based, human; conditions: SKOV3, 1000 μM, positive control
How it was run: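 SKOV3 single-cell suspension (300 × 10^3) was exposed to test compound at 10, 20 or 40 μM for 2 h at 37 °C; untreated cells served as negative control. Cells were washed and loaded with DCFH-DA in phenol red-free RPMI for 1 h at 37 °C. The positive control got H2O2 (1000 μM) for a further 20 min. At least 15000 events were acquired by flow cytometry. ROS is reported as MFI divided by the untreated MFI0.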

[5] = MTT, at least 72 h incubation, mean ± SD

| SMILES | IC50 ([2]; Homo sapiens, A549, 72 h) [µM] | other results |
| --- | --- | --- |
| COc1cccc2c1C(=O)c1c(O)c3c(c(O)c1C2=O)C[C@@](O)(C(=O)CO)C[C@@H]3O[C@H]1C[C@H](N)[C@H](O)[C@H](C)O1 [doxorubicin] |  | percentage of degraded DNA in the tail [1]: remarkably increase |
| N.N.[Cl][Pt][Cl] [Cisplatin, reference compound] |  | IC50 [2, 5]: 9.71 ± 1.7 µM; IC50 [3]: 14.5 ± 1.54 µM |
| FC(F)(F)c1ccc(S)nc1 [Spy-5-CF3, 5-(trifluoromethyl)-pyridine-2-thiol] | > 100 |  |
| Sc1nc2ccccc2[nH]1 [Sbi, benzimidazole-2-thiol] | > 100 |  |
| OO [Complex H2O2, H2O2] |  | ROS induction [4]: could induce ROS production within 20 minutes |
| Sc1ncccn1 [SpyN, pyrimidine-2-thiol] | > 100 |  |
| C=CCP(c1ccccc1)c1ccccc1 [PPh2allyl, allyldiphenylphosphine] |  | IC50 [2, 5]: > 100 µM |
| Sc1nc2ccccc2s1 [Sbt, benzothiazole-2-thiol] | > 100 |  |
| Sc1ccccn1 [Spy, pyridine-2-thiol] | > 100 |  |

— article PMC7108934 (ChemPlusChem, 2019)
